Assay results as given in ChEMBL document CHEMBL4725282, “Discovery of a Conformationally Constrained Oxazolidinone with Improved Safety and Efficacy Profiles for the Treatment of Multidrug-Resistant Tuberculosis” (J Med Chem, 2020).

Experiments:
[1] = Toxicity in male Sprague-Dawley rat assessed as change in red blood cell count at 150 mg/kg/day, po administered for 4 weeks followed by 2 week recovery period (Rvb =7.86 +/- 0.32 10^12/L); format: organism-based; settings: in vivo, 672 h
[2] = Volume of distribution in Balb/c mouse at 2.5 mg/kg, iv by LC-MS/MS analysis; format: ADME, organism-based; settings: in vivo
[3] = Toxicity in female Sprague-Dawley rat assessed as mortality at 50 to 450 mg/kg/day, po administered for 4 weeks followed by 2 week recovery period; format: organism-based; settings: in vivo, 672 h, dose 50-450 mg/kg/day
Summary of the method: (§1)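 SD rats, 6-7 weeks old (96 in total), split into vehicle, 50, 150 and 450 mg/kg/day groups of 12 females and 12 males each, given oral doses once daily for 4 weeks, then 2 weeks of recovery. Mortality, body weight, food intake, eyes, urine and neuropsychic signs were observed. Organ and bone marrow histopathology was done on 8 rats per sex per group after the last dose and on the remaining 4 per sex after 14 days of recovery.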

[4] = Toxicity in female Sprague-Dawley rat assessed as change in reticulocyte level at 150 mg/kg/day, po administered for 4 weeks followed by 2 week recovery period (Rvb =2.85 +/- 0.53 %); format: organism-based; settings: in vivo, 672 h
[5] = Toxicity in male Sprague-Dawley rat assessed as change in platelet count at 450 mg/kg/day, po administered for 4 weeks followed by 2 week recovery period (Rvb =1077 +/- 117 10^9/L); format: organism-based; settings: in vivo, 672 h
[6] = Toxicity in male Sprague-Dawley rat assessed as effect on food consumption at 50 to 450 mg/kg/day, po administered for 4 weeks followed by 2 week recovery period measured at 1 week interval; format: organism-based; settings: in vivo, 672 h, dose 50-450 mg/kg/day
[7] = Toxicity in female Sprague-Dawley rat assessed as ophthalmic changes at 50 to 450 mg/kg/day, po administered for 4 weeks followed by 2 week recovery period; format: organism-based; settings: in vivo, 1008 h, dose 50-450 mg/kg/day, time 6 weeks; summary of the method: as §1
[8] = Toxicity in male Sprague-Dawley rat assessed as change in reticulocyte level at 150 mg/kg/day, po administered for 4 weeks followed by 2 week recovery period (Rvb =2.48 +/- 0.34 %); format: organism-based; settings: in vivo, 672 h
[9] = Toxicity in female Sprague-Dawley rat assessed as change in reticulocyte level at 50 mg/kg/day, po administered for 4 weeks followed by 2 week recovery period (Rvb =2.85 +/- 0.53 %); format: organism-based; settings: in vivo, 672 h
[10] = Half life in CD-1 mouse hepatocytes at 2 uM by LC-MS/MS analysis; format: ADME, cell-based, Hepatocyte
Summary of the method: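 Hepatocytes (male CD-1 mouse, male SD rat, male beagle dog, male cynomolgus monkey, pooled human), final 1 μM compound and 1 million cells/mL, made by mixing 2 μM compound with 2 million cells/mL. Incubated at 37 °C in a CO2 incubator; sampled at 0, 15, 30, 60, 90 and 120 min. Quenched with methanol/ACN containing 0.1% formic acid. Parent remaining measured by LC-MS/MS.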

[11] = Toxicity in male Sprague-Dawley rat assessed as abnormalities in urine at 50 to 450 mg/kg/day, po administered for 4 weeks measured within last 7 days of treatment period; format: organism-based; settings: in vivo, 672 h, dose 50-450 mg/kg/day; summary of the method: as §1
[12] = Toxicity in female Sprague-Dawley rat assessed as change in hematocrit level at 150 mg/kg/day, po administered for 4 weeks followed by 2 week recovery period (Rvb =41.1 +/- 1.4 %); format: organism-based; settings: in vivo, 672 h
[13] = Toxicity in female Sprague-Dawley rat assessed as change in neutrophil level at 150 mg/kg/day, po administered for 4 weeks followed by 2 week recovery period (Rvb =18.5 +/- 5.3 %); format: organism-based; settings: in vivo, 672 h
[14] = Toxicity in male Sprague-Dawley rat assessed as change in mean corpuscular hemoglobin at 50 mg/kg/day, po administered for 4 weeks followed by 2 week recovery period (Rvb =18.3 +/- 0.4 pg); format: organism-based; settings: in vivo, 672 h
[15] = Toxicity in male Sprague-Dawley rat assessed as effect on food consumption at 50 to 450 mg/kg/day, po administered for 4 weeks measured at 1 week interval; format: organism-based; settings: in vivo, 672 h, dose 50-450 mg/kg/day
[16] = Toxicity in male Sprague-Dawley rat assessed as change in neutrophil level at 450 mg/kg/day, po administered for 4 weeks followed by 2 week recovery period (Rvb =15.9 +/- 3.4 %); format: organism-based; settings: in vivo, 672 h
[17] = Toxicity in female Sprague-Dawley rat assessed as abnormalities in urine at 50 to 450 mg/kg/day, po administered for 4 weeks measured within last 7 days of treatment period; format: organism-based; settings: in vivo, 672 h, dose 50-450 mg/kg/day
Summary of the method: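 SD rats, 6-7 weeks, 12 male and 12 female per group. Oral dosing once daily at 50, 150 or 450 mg/kg/day or vehicle for 4 weeks, then 2-week recovery. 8 per sex dissected after last dose, remaining 4 per sex after 14-day recovery. Body weight, urine, food intake and clinical signs monitored.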

[18] = Toxicity in male Sprague-Dawley rat assessed as change in mean platelet volume at 450 mg/kg/day, po administered for 4 weeks followed by 2 week recovery period (Rvb =7.0 +/- 0.4 fL); format: organism-based; settings: in vivo, 672 h
[19] = Toxicity in male Sprague-Dawley rat assessed as change in mean corpuscular volume at 50 mg/kg/day, po administered for 4 weeks followed by 2 week recovery period (Rvb =57.5 +/- 2.0 fL); format: organism-based; settings: in vivo, 672 h
[20] = Toxicity in female Sprague-Dawley rat assessed as histopathological changes at 50 to 450 mg/kg/day, po administered for 4 weeks followed by 2 week recovery period; format: organism-based; settings: in vivo, 672 h, dose 50-450 mg/kg/day; summary of the method: as §1
[21] = Toxicity in female Sprague-Dawley rat assessed as change in mean platelet volume at 50 mg/kg/day, po administered for 4 weeks followed by 2 week recovery period (Rvb =7.1 +/- 0.5 fL); format: organism-based; settings: in vivo, 672 h
[22] = Toxicity in female Sprague-Dawley rat assessed as change in mean corpuscular hemoglobin at 450 mg/kg/day, po administered for 4 weeks followed by 2 week recovery period (Rvb =18.5 +/- 0.6 pg); format: organism-based; settings: in vivo, 672 h
[23] = Oral bioavailability in Balb/c mouse at 25 mg/kg by LC-MS/MS analysis; format: ADME, organism-based; settings: in vivo
Summary of the method: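 Female BALB/c mice, 20-25 g, five per route. Dosed 25 mg/kg p.o. in 0.5% carboxymethyl cellulose or 2.5 mg/kg i.v. in 10% DMSO/saline. Blood sampled 5 min-72 h (p.o.) or 2 min-48 h (i.v.), quantified by LC/MS/MS with ESI+. Parameters by non-compartmental analysis; F = (AUCpo×dose_iv)/(AUCiv×dose_po)×100%.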

[24] = Toxicity in female Sprague-Dawley rat assessed as ophthalmic changes at 50 to 450 mg/kg/day, po administered for 4 weeks measured within 7 days of post last dose; format: organism-based; settings: in vivo, 672 h, dose 50-450 mg/kg/day; summary of the method: as §1
[25] = Genotoxicity in CHO-WBL cells assessed as chromosome aberration at 90 to 397.1 ug/ml incubated for 3 hrs followed by compound washout and measured after 17 hrs in presence of S9 fraction by Giemsa staining based; format: toxicity, subcellular, Cricetulus griseus; settings: chinese hamster, s9, 3 h, dose 90-397.1 µg/ml
Summary of the method: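 CHO-WBL cells in McCoy's 5A with 10% FBS, seeded 20-24 h before treatment. Compound in DMSO, with or without serum-free S-9 mix. Treatment either 3 h, then HBSS wash and 17 h further culture, or 20 h; harvest at 20 h from treatment start. Colcemid 0.1 μg/mL for the final 2 h, hypotonic KCl, methanol:acetic acid fixation, Giemsa stain. 300 metaphases per concentration (150 per duplicate flask) scored.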

CC(=O)NC[C@@H]1OC(=O)N2c3cc(F)c(N4CCSCC4)cc3OC[C@@H]12
Activity [1]: 7.62 10^12/L | Vd [2]: 2.72 L/kg | Activity [3]: Non-Toxic | Activity [4]: 2.89% | Activity [5]: 1038 10^9/L | Activity [6]: Non-Toxic | Activity [7]: Non-Toxic | Activity [8]: 3.15% | Activity [9]: 3.25% | half-life at 2 µM [10]: 1.27 h | Activity [11]: Non-Toxic | Activity [12]: 37.4% | Activity [13]: 12.2% | Activity [14]: 18.7 pg | Activity [15]: Non-Toxic | Activity [16]: 13.7% | Activity [17]: Non-Toxic | Activity [18]: 6.9 fL | Activity [19]: 59.7 fL | Activity [20]: Non-Toxic | Activity [21]: 7.1 fL | Activity [22]: 18.7 pg | bioavailability [23]: 55.9% | Activity [24]: Non-Toxic

CC(=O)NC[C@@H]1OC(=O)N2c3cc(F)c(N4CC[S+]([O-])CC4)cc3OC[C@@H]12
Activity [25]: Non-Toxic
